In PubChem BioAssay AID504469 (NMMLSC, 2011):
Calls of active or inactive are those of the source.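 The calls were made as follows: active = compounds whose fitted GFP dose response EC50 is at or below 33 microM; inactive = the rest.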

Tests used:
[1] = LAP4-GFP expression modulation, dose response, SAR follow-up, cell-based, KU SAR set 2, flow cytometry (AID 504469); details: S. cerevisiae LAP4-GFP strain, flow cytometry fluorescence, 3 h
How it was run: (§1)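 Medium: synthetic complete yeast growth medium. Material: Saccharomyces cerevisiae strain carrying LAP4-GFP fusion protein. Input: cells at 0.2 OD600. Measure: EC50 of background-corrected GFP signal. Timing: compound exposure 3 h at 30 °C with rotation. Technique: flow cytometry of GFP, median fluorescence bead-calibrated to kMESF. Doses: compound dose-response series.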

[2] = test system: S. cerevisiae LAP4-GFP strain, flow cytometry fluorescence, 3 h; test: as above
How it was run: as §1

| Structure (SMILES) | GFP fluorescence (kMESF) ([1]; at 300 µM (top of the series)) | GFP fluorescence (kMESF) ([1]; at 100 µM (top of the series)) | further results |
| --- | --- | --- | --- |
| CNc1nc(N)cc(Nc2ccccc2F)n1 | 4.66 kMESF (inactive) | – | – |
| COC(=O)c1cccc(-c2cc(Nc3cc(C)[nH]n3)nc(NCc3ccccc3)n2)c1 | 4.28 kMESF (inactive) | – | – |
| CNc1nc(N)c([N+](=O)[O-])c(Nc2ccccc2Br)n1 | – | 6.28 kMESF (inactive) | – |
| CNc1nc(N)c([N+](=O)[O-])c(Nc2cccc(Br)c2)n1 | – | 6.21 kMESF (inactive) | – |
| CCOC(=O)c1c(N)nc(NC)nc1Nc1cccc(F)c1 | 4.41 kMESF (inactive) | – | – |
| CCNc1nc(NC2CCCCC2)c([N+](=O)[O-])c(N2CCOCC2)n1 | – | 6.5 kMESF (inactive) | – |
| COc1ccccc1-c1cc(Nc2cc(C)[nH]n2)nc(NCc2ccccc2)n1 | 4.66 kMESF (inactive) | – | – |
| COc1cccc(-c2cc(Nc3cc(C)[nH]n3)nc(NCc3ccccc3)n2)c1 | 4.54 kMESF (inactive) | – | – |
| CNc1nc(NC2CCCCC2)c([N+](=O)[O-])c(N2CCOCC2)n1 | – | 6.42 kMESF (inactive) | – |
| Cc1cc(Nc2cc(-c3ccccc3)nc(NCc3ccccc3)n2)n[nH]1 | 4.41 kMESF (inactive) | – | – |
| Cc1cc(Nc2cc(Nc3ccccc3)nc(NCc3ccccc3)n2)n[nH]1 | 4.28 kMESF (inactive) | – | – |
| CNc1nc(N)c([N+](=O)[O-])c(Nc2ccccc2F)n1 | – | 6.21 kMESF (inactive) | – |
| CNc1nc(N)c(C(=O)c2ccc(C)c(C)c2)c(Nc2cccc(Cl)c2)n1 | – | – | EC50 [2]: 80.9 µM (inactive) |
| CCNc1nc(N)c([N+](=O)[O-])c(Nc2cccc(Cl)c2)n1 | – | 6.21 kMESF (inactive) | – |
| O=[N+]([O-])c1c(NC2CCCCC2)nc(NCc2ccccc2)nc1N1CCOCC1 | 4.34 kMESF (inactive) | – | – |
| CNc1nc(N)c([N+](=O)[O-])c(Nc2cccc(OC)c2)n1 | – | 6.21 kMESF (inactive) | – |
| CNc1nc(N)cc(Oc2cccc(Cl)c2)n1 | 4.73 kMESF (inactive) | – | – |
| CNc1nc(N)c([N+](=O)[O-])c(Nc2cccc(Oc3ccccc3)c2)n1 | – | 6.57 kMESF (inactive) | – |
| CNc1nc(N)cc(Nc2cccc(Cl)c2)n1 | – | – | EC50 [2]: 101 µM (inactive) |
| CNc1nc(NC)c([N+](=O)[O-])c(Nc2cccc(Cl)c2)n1 | – | 6.28 kMESF (inactive) | – |
